≈ marks a conversion by molar mass, not a printed value.
Columns and labels:
[1] = Half-life period for the compound was determined in rats at 50 mg/kg dose; assay type: ADME, organism-based; set-up: dose 50 mg/kg; settings: rat, in vivo
[2] = Plasma concentration for the compound was determined in rats at 50 mg/kg dose; assay type: ADME, organism-based; set-up: dose 50 mg/kg; settings: rat
Procedure, shortened: (§1)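 Pharmacokinetics were measured in SD rats given 50mg/kg, reporting Cmax, Tmax, T1/2 and AUC.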

[3] = Time for maximum plasma concentration reached by compound was determined in rats at 50 mg/kg dose; assay type: ADME, organism-based; set-up: dose 50 mg/kg; settings: rat; procedure, shortened: as §1
[4] = Maximum plasma concentration reached by compound was determined in rats at 50 mg/kg dose; assay type: ADME, organism-based; set-up: dose 50 mg/kg; settings: rat; procedure, shortened: as §1
[5] = tested on: Enterococcus sp.; assay: In vitro antibacterial activity against the Ofloxacin Resistant Enterococcus knothe 101; assay type: functional
Procedure, shortened: (§2)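 MICs by agar dilution following National Committee for Clinical Laboratory Standards recommendations; all strains obtained from Hoechst.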

[6] = tested on: Enterobacter cloacae; assay: In vitro antibacterial activity against the Enterobacter cloacae 1321 E; assay type: functional
[7] = tested on: Escherichia coli; assay: In vitro antibacterial activity against the Escherichia coli 078; assay type: functional
[8] = tested on: HepG2; assay: Cytotoxicity was determined for the compound in HepG2 cell line; assay type: functional, cell-based; settings: Homo sapiens
[9] = tested on: Klebsiella; assay: In vitro antibacterial activity against the Ofloxacin Resistant Klebsiella species 30-92; assay type: functional; procedure, shortened: as §2
[10] = tested on: Pseudomonas aeruginosa; assay: In vitro antibacterial activity against the Ofloxacin Resistant Pseudomonas aeruginosa 279II; assay type: functional; procedure, shortened: as §2
[11] = tested on: Pseudomonas aeruginosa; assay: In vitro antibacterial activity against the Pseudomonas aeruginosa 1592E; assay type: functional
[12] = tested on: Pseudomonas aeruginosa; assay: In vitro antibacterial activity against the Pseudomonas aeruginosa 1771M; assay type: functional
[13] = tested on: Salmonella typhimurium; assay: In vitro antibacterial activity against the Salmonella Typhimurium; assay type: functional, Salmonella enterica subsp. enterica serovar Typhimurium; settings: Salmonella enterica
[14] = tested on: Staphylococcus epidermidis; assay: In vitro antibacterial activity against the Ofloxacin Resistant Staphylococcus epidermidis 291; assay type: functional; procedure, shortened: as §2
[15] = tested on: Staphylococcus epidermidis; assay: In vitro antibacterial activity against the Ofloxacin Resistant Staphylococcus epidermidis 319; assay type: functional; procedure, shortened: as §2
[16] = tested on: Staphylococcus aureus; assay: In vitro antibacterial activity against the Ofloxacin Resistant Staphylococcus aureus 179; assay type: functional; procedure, shortened: as §2
[17] = tested on: Staphylococcus aureus; assay: In vitro antibacterial activity against the Ofloxacin Resistant Staphylococcus aureus 293; assay type: functional; procedure, shortened: as §2
[18] = tested on: Staphylococcus aureus; assay: In vitro antibacterial activity against the Ofloxacin Resistant Staphylococcus aureus 303; assay type: functional; procedure, shortened: as §2
[19] = tested on: Staphylococcus aureus; assay: In vitro antibacterial activity against the Methicillin-Resistant Staphylococcus aureus (MRSA) 690 E; assay type: functional; procedure, shortened: as §2
[20] = tested on: Staphylococcus aureus; assay: In vitro antibacterial activity against the Methicillin-Resistant Staphylococcus aureus (MRSA) 692 E; assay type: functional; procedure, shortened: as §2
[21] = tested on: Staphylococcus aureus; assay: In vitro antibacterial activity against the Methicillin-Resistant Staphylococcus aureus (MRSA) 697 E; assay type: functional; procedure, shortened: as §2
[22] = tested on: Staphylococcus aureus; assay: In vitro antibacterial activity against the Methicillin-Resistant Staphylococcus aureus (MRSA) 701 E; assay type: functional; procedure, shortened: as §2
[23] = tested on: Staphylococcus aureus; assay: In vitro antibacterial activity against the Methicillin-Resistant Staphylococcus aureus (MRSA) 705 E; assay type: functional; procedure, shortened: as §2
[24] = tested on: Staphylococcus aureus; assay: In vitro antibacterial activity against the Methicillin-Resistant Staphylococcus aureus (MRSA) 707 E; assay type: functional; procedure, shortened: as §2
[25] = tested on: Staphylococcus aureus; assay: In vitro antibacterial activity against the Staphylococcus aureus SG511; assay type: functional
[26] = tested on: Streptococcus pyogenes; assay: In vitro antibacterial activity against the Streptococcus pyogenes 308A; assay type: functional
[27] = tested on: Streptococcus pyogenes; assay: In vitro antibacterial activity against the Streptococcus pyogenes 77A; assay type: functional
[28] = tested on: V79-4; assay: Cytotoxicity was determined for the compound in V79-4 cell line; assay type: functional, cell-based; settings: Cricetulus griseus
[29] = tested on: Escherichia coli; assay: In vitro antibacterial activity against the Escherichia coli DC 2; assay type: functional
[30] = tested on: Staphylococcus aureus; assay: In vitro antibacterial activity against the Staphylococcus aureus 285; assay type: functional

For CO/N=C1\CN(c2nc3c(cc2F)c(=O)c(C(=O)O)cn3C2CC2)C[C@]1(C)CN.Cl, the half-life [1] was 4.5 h, the AUC [2] was 90800 ng·h/mL and the Tmax [3] was 2 h. It also gave a Cmax [4] of 9060 ng/mL, an MIC [5] of 0.098 µg/mL and an MIC [6] of 0.007 µg/mL. It also gave an MIC [7] of 0.025 µg/mL, an IC50 [8] of 37.3 µg/mL and an MIC [9] of 1.56 µg/mL. It also gave an MIC [10] of 6.25 µg/mL, an MIC [11] of 1.56 µg/mL and an MIC [12] of 0.781 µg/mL. It also gave an MIC [13] of 0.013 µg/mL, an MIC [14] of 0.195 µg/mL and an MIC [15] of 0.391 µg/mL. The MIC [16] was 0.098 µg/mL, the MIC [17] was 0.098 µg/mL and the MIC [18] was 0.098 µg/mL. The MIC [19] was under 0.002 µg/mL, the MIC [20] was under 0.002 µg/mL and the MIC [21] was under 0.002 µg/mL. The MIC [22] was under 0.002 µg/mL, the MIC [23] was 0.004 µg/mL and the MIC [24] was under 0.002 µg/mL. The MIC [25] was 0.004 µg/mL, the MIC [26] was 0.098 µg/mL and the MIC [27] was 0.013 µg/mL. It also gave an IC50 [28] of 5.49 µg/mL, an MIC [29] of 0.049 µg/mL and an MIC [30] of 0.007 µg/mL.

In the case of CO/N=C1\CN(c2nc3c(cc2F)c(=O)c(C(=O)O)cn3C2CC2)CC1CN (stereo not given) [GEMIFLOXACIN], the half-life [1] is reported as 2.12 h, the AUC [2] is reported as 25800 ng·h/mL and the Tmax [3] is reported as 1 h. It also gave a Cmax [4] of 6630 ng/mL, an MIC [5] of 0.098 µg/mL (≈ 0.252 µM) and an MIC [6] of 0.004 µg/mL (≈ 0.0103 µM). The MIC [7] was 0.007 µg/mL (≈ 0.018 µM), the IC50 [8] was 13.5 µg/mL (≈ 34.6 µM) and the MIC [9] was 0.781 µg/mL (≈ 2.01 µM). For the same molecule, the MIC [10] was 6.25 µg/mL (≈ 16.1 µM), the MIC [11] was 0.391 µg/mL (≈ 1 µM) and the MIC [12] was 0.195 µg/mL (≈ 0.501 µM). For the same molecule, the MIC [13] was 0.004 µg/mL (≈ 0.0103 µM), the MIC [14] was 1.56 µg/mL (≈ 4.01 µM) and the MIC [15] was 3.12 µg/mL (≈ 8.03 µM). It also gave an MIC [16] of 0.781 µg/mL (≈ 2.01 µM), an MIC [17] of 0.781 µg/mL (≈ 2.01 µM) and an MIC [18] of 0.781 µg/mL (≈ 2.01 µM). For the same molecule, the MIC [19] was 0.098 µg/mL (≈ 0.252 µM), the MIC [20] was 0.049 µg/mL (≈ 0.126 µM) and the MIC [21] was 0.049 µg/mL (≈ 0.126 µM). It also gave an MIC [22] of 0.098 µg/mL (≈ 0.252 µM), an MIC [23] of 0.098 µg/mL (≈ 0.252 µM) and an MIC [24] of 0.025 µg/mL (≈ 0.0642 µM). It also gave an MIC [25] of 0.013 µg/mL (≈ 0.0334 µM), an MIC [26] of 0.195 µg/mL (≈ 0.501 µM) and an MIC [27] of 0.025 µg/mL (≈ 0.0642 µM). It also gave an IC50 [28] of 10.1 µg/mL (≈ 25.9 µM), an MIC [29] of 0.025 µg/mL (≈ 0.0642 µM) and an MIC [30] of 0.025 µg/mL (≈ 0.0642 µM).
